# Legend:
# Liver [1] = assay: Drug uptake in Sprague-Dawley rat liver at 22 MBq/body, iv administered as bolus coadministered with rifampicin measured after 2 mins by PET analysis; type: ADME, organism-based; conditions: in vivo
# Method in brief: (§1)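 Rats were anesthetized with 1.5% isoflurane in nitrous oxide/oxygen (7/3). The 11C tracer (approx. 22 MBq per animal) was given as an IV bolus through a tail-vein catheter, followed by a 60 min microPET emission scan. Regions of interest were set on liver, intestine, kidney and urinary bladder. Uptake was decay-corrected to injection time and expressed as % dose/tissue or % dose/mL blood, normalized to injected radioactivity. Rifampicin was infused at 1.5 µmol/min/kg where applied.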
# Kidney = assay: Drug uptake in Sprague-Dawley rat kidney at 22 MBq/body, iv administered as bolus measured up to 2 mins by PET analysis; type: ADME, organism-based; conditions: in vivo; method in brief: as §1
# Intestine [2] = assay: Drug uptake in Sprague-Dawley rat intestine at 22 MBq/body, iv administered as bolus coadministered with rifampicin measured after 60 mins by PET analysis; type: ADME, organism-based; conditions: in vivo, 1 h; method in brief: as §1
# Liver [3] = assay: Drug uptake in Sprague-Dawley rat liver at 22 MBq/body, iv administered as bolus measured up to 2 mins by PET analysis; type: ADME, organism-based; conditions: in vivo; method in brief: as §1
# Blood [4] = assay: Drug metabolism in Mrp2 hereditary-deficient Sprague-Dawley rat blood assessed as radiometabolite formation at 22 MBq, iv administered as bolus at 2 mins by PET analysis; type: ADME, organism-based; conditions: in vivo
# Method in brief: (§2)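 Radiometabolite analysis, run apart from the PET scans. Blood, liver homogenate and bile were mixed with an equal volume of acetonitrile and centrifuged at 12,000 rpm for 2 min at 4 °C. The supernatant was diluted with mobile phase and run on reversed-phase HPLC (10 mM ammonium acetate/acetonitrile gradient, 2.0 mL/min). Detection was UV 254 nm plus a NaI(Tl) positron detector, reading intact tracer against metabolites.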
# [5] = Drug uptake in Mrp2 hereditary-deficient Sprague-Dawley rat bile at 22 MBq, iv administered as bolus after 20 mins by PET analysis; type: ADME, organism-based; conditions: in vivo
# Liver [6] = assay: Drug metabolism in Mrp2 hereditary-deficient Sprague-Dawley rat liver assessed as radiometabolite formation at 22 MBq, iv administered as bolus within 20 mins by PET analysis; type: ADME, organism-based; conditions: in vivo; method in brief: as §2
# Blood [7] = assay: Drug metabolism in Mrp2 hereditary-deficient Sprague-Dawley rat blood assessed as radiometabolite formation at 22 MBq, iv administered as bolus within 20 mins by PET analysis; type: ADME, organism-based; conditions: in vivo; method in brief: as §2
# [8] = Drug uptake in Sprague-Dawley rat urinary bladder at 22 MBq/body, iv administered as bolus measured after 60 mins by PET analysis; type: ADME, organism-based; conditions: in vivo, 1 h; method in brief: as §1
# Hepatocyte [9] = assay: Metabolic stability in human hepatocytes; type: ADME, cell-based
# Intestine [10] = assay: Drug uptake in Sprague-Dawley rat intestine at 22 MBq/body, iv administered as bolus measured after 60 mins by PET analysis; type: ADME, organism-based; conditions: in vivo, 1 h; method in brief: as §1
# Liver [11] = assay: Drug uptake in Mrp2 hereditary-deficient Sprague-Dawley rat liver at 22 MBq, iv administered as bolus after 20 mins by PET analysis; type: ADME, organism-based; conditions: in vivo; method in brief: as §1
# [12] = Drug metabolism in Mrp2 hereditary-deficient Sprague-Dawley rat bile assessed as radiometabolite formation at 22 MBq, iv administered as bolus within 20 mins by PET analysis; type: ADME, organism-based; conditions: in vivo; method in brief: as §2
# Hepatocyte [13] = assay: Metabolic stability in rat hepatocytes; type: ADME, cell-based
# Blood [14] = assay: Drug uptake in Mrp2 hereditary-deficient Sprague-Dawley rat blood at 22 MBq, iv administered as bolus after 20 mins by PET analysis; type: ADME, organism-based; conditions: in vivo; method in brief: as §1
smiles,measurement,setting,value
C/C(=C\[11CH3])C(=O)O[C@H]1C[C@H](O)C=C2C=C[C@H](C)[C@H](CC[C@@H](O)C[C@@H](O)CC(=O)[O-])[C@H]21.[Na+],Drug uptake,Liver [1],Not Active
same,Drug uptake,Kidney,Active
same,Drug uptake,Intestine [2],Not Active
same,Drug uptake,Liver [3],Active
same,Drug metabolism,Blood [4],Active
same,Drug uptake,[5],Active
same,Drug metabolism,Liver [6],Active
same,Drug metabolism,Blood [7],Active
same,Drug uptake,[8],1.51%
same,Stability,Hepatocyte [9],Stable
same,Drug uptake,Intestine [10],67.9%
same,Drug uptake,Liver [11],Active
same,Drug metabolism,[12],Active
same,Stability,Hepatocyte [13],Stable
same,Drug uptake,Blood [14],Active
